Source: ChEMBL document CHEMBL1145831 (J Med Chem, 2003)

Legend:
Mus musculus [1] = assay: In vivo antitumor activity against murine pancreatic adenocarcinoma and measured as % weight loss on a schedule of 3,5 days and at a total dose of 1 mg/kg; format: functional
In short: (§1)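 Mice bearing drug-sensitive murine pancreatic adenocarcinoma Panc-03 were dosed on the listed days at the listed total doses. Dosing solutions were made in water from stock solutions and injected within 20 min. Chlorohydrin solutions were acidified with 0.05% citric acid. Tolerance was recorded as body weight loss and number of deaths.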

CCRF-CEM = assay: In vitro growth inhibitory activity in the human CCRF-CEM leukemia cell line.; format: functional, cell-based
In short: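 CCRF-CEM human leukemia cells in log phase, 4.8 × 10⁴ cells per 2 mL well. Medium was RPMI-1640 with 10% dialyzed FBS and 25 mM HEPES. Compounds were serially diluted 1:3 in DMSO and added to duplicate wells, with DMSO-only controls, at 0.5% final DMSO. Cells were exposed 72 h at 37 °C in humidified 5% CO₂, then counted. IC50 in nM.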

Mus musculus [2] = assay: In vivo antitumor activity against murine pancreatic adenocarcinoma and measured as % weight loss on a schedule of 3 days and at a total dose of 2 mg/kg; format: functional; in short: as §1
Mus musculus [3] = assay: Ratio of the median tumor weight in the treatment group over the median tumor weight in the control group on a schedule of 3 days and at a total dose of 2 mg/kg; format: functional
In short: (§2)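 Panc-03 murine pancreatic adenocarcinoma in mice, with injectable solutions prepared in water from stock and given within 20 min; chlorohydrins were acidified with 0.05% citric acid. %T/C is median tumor weight of the treated group over that of the control group × 100, calculated when control median tumor weight reaches 1 g. T/C ≤ 42% is taken as significant activity.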

Mus musculus [4] = assay: In vivo antitumor activity against murine pancreatic adenocarcinoma and measured as number of deaths on a schedule of 3,5 days and at a total dose of 1 mg/kg; format: ADME, organism-based; design: dose 1 mg/kg; details: 120 h; in short: as §1
Mus musculus [5] = assay: Ratio of the median tumor weight in the treatment group over the median tumor weight in the control group on a schedule of 3,5 days and at a total dose of 1 mg/kg; format: functional; in short: as §2
Mus musculus [6] = assay: In vivo antitumor activity against murine pancreatic adenocarcinoma and measured as % weight loss on a schedule of 3,5 days and at a total dose of 1.6 mg/kg; format: functional; in short: as §1
Mus musculus [7] = assay: Ratio of the median tumor weight in the treatment group over the median tumor weight in the control group on a schedule of 3,5 days and at a total dose of 1.6 mg/kg; format: functional; in short: as §2
Mus musculus [8] = assay: In vivo antitumor activity against murine pancreatic adenocarcinoma and measured as number of deaths on a schedule of 3,5 days and at a total dose of 1.6 mg/kg; format: ADME, organism-based; design: dose 1.6 mg/kg; details: 120 h; in short: as §1
Mus musculus [9] = assay: In vivo antitumor activity against murine pancreatic adenocarcinoma and measured as number of deaths on a schedule of 3 days and at a total dose of 2 mg/kg; format: ADME, organism-based; design: dose 2 mg/kg; details: 72 h; in short: as §1
Mus musculus [10] = assay: In vivo antitumor activity against murine pancreatic adenocarcinoma and measured as % weight loss on a schedule of 5-10 day and at a total dose of 270 mg/kg; format: functional; in short: as §1
Mus musculus [11] = assay: Ratio of the median tumor weight in the treatment group over the median tumor weight in the control group on a schedule of 5-10 day and at a total dose of 402 mg/kg; format: functional
In short: (§3)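 Murine pancreatic adenocarcinoma Panc-03 tumors in mice. T/C is the median tumor weight of the treated group over that of controls, ×100, taken when control median tumor weight reaches 1 g. T/C ≤42% counts as significant antitumor activity. Dosing solutions were prepared aqueous from stock solutions and injected within 20 min.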

Mus musculus [12] = assay: In vivo antitumor activity against murine pancreatic adenocarcinoma and measured as % weight loss on a schedule of 5-10 day and at a total dose of 210 mg/kg; format: functional; in short: as §1
Mus musculus [13] = assay: Ratio of the median tumor weight in the treatment group over the median tumor weight in the control group on a schedule of 5-10 day and at a total dose of 270 mg/kg; format: functional; in short: as §3
Mus musculus [14] = assay: In vivo antitumor activity against murine pancreatic adenocarcinoma and measured as number of deaths on a schedule of 5-10 day and at a total dose of 270 mg/kg; format: ADME, organism-based; design: dose 270 mg/kg; in short: as §1
Mus musculus [15] = assay: In vivo antitumor activity against murine pancreatic adenocarcinoma and measured as % weight loss on a schedule of 5-10 day and at a total dose of 402 mg/kg; format: functional; in short: as §1
Mus musculus [16] = assay: Ratio of the median tumor weight in the treatment group over the median tumor weight in the control group on a schedule of 5-10 day and at a total dose of 210 mg/kg; format: functional; in short: as §2
Mus musculus [17] = assay: In vivo antitumor activity against murine pancreatic adenocarcinoma and measured as number of deaths on a schedule of 5-10 day and at a total dose of 210 mg/kg; format: ADME, organism-based; design: dose 210 mg/kg; in short: as §1
Mus musculus [18] = assay: In vivo antitumor activity against murine pancreatic adenocarcinoma and measured as number of deaths on a schedule of 5-10 day and at a total dose of 402 mg/kg; format: ADME, organism-based; design: dose 402 mg/kg; in short: as §1
Mus musculus [19] = assay: In vivo antitumor activity against murine pancreatic adenocarcinoma and measured as % weight loss 3,5,7 days and at a total dose of 9 mg/kg; format: functional
In short: (§4)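 Body weight loss was tracked in mice implanted with the Panc-03 murine pancreatic adenocarcinoma. Injections were given within 20 min of aqueous preparation from stock solutions, with chlorohydrins acidified using 0.05% citric acid.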

Mus musculus [20] = assay: In vivo antitumor activity against murine pancreatic adenocarcinoma and measured as % weight loss on a schedule of 3,5,7 days and at a total dose of 18 mg/kg; format: functional; in short: as §4
Mus musculus [21] = assay: In vivo antitumor activity against murine pancreatic adenocarcinoma and measured as number of deaths on a schedule of 3,5,7 days and at a total dose of 9 mg/kg; format: ADME, organism-based; design: dose 9 mg/kg; details: 168 h; in short: as §1
Mus musculus [22] = assay: Ratio of the median tumor weight in the treatment group over the median tumor weight in the control group on a schedule of 3,5,7 days and at a total dose of 18 mg/kg; format: functional
In short: (§5)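 Mice bearing the drug-sensitive murine pancreatic adenocarcinoma Panc-03. Dosing solutions were made in water from stock solutions and injected within 20 min of preparation; chlorohydrins were acidified with 0.05% citric acid. T/C (%) = median tumor weight of the treated group ÷ median tumor weight of controls × 100, calculated when control median tumor weight reached 1 g.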

Mus musculus [23] = assay: In vivo antitumor activity against murine pancreatic adenocarcinoma and measured as number of deaths on a schedule of 3,5,7 days and at a total dose of 18 mg/kg; format: ADME, organism-based; design: dose 18 mg/kg; details: 168 h; in short: as §1
Mus musculus [24] = assay: Ratio of the median tumor weight in the treatment group over the median tumor weight in the control group on a schedule of 3,5,7 days and at a total dose of 36 mg/kg; format: functional; in short: as §5
Mus musculus [25] = assay: In vivo antitumor activity against murine pancreatic adenocarcinoma and measured as % weight loss on a schedule of 3,5,7 days and at a total dose of 36 mg/kg; format: functional; in short: as §4
Mus musculus [26] = assay: Ratio of the median tumor weight in the treatment group over the median tumor weight in the control group on a schedule of 3,5,7 days and at a total dose of 9 mg/kg; format: functional; in short: as §5
Mus musculus [27] = assay: In vivo antitumor activity against murine pancreatic adenocarcinoma and measured as number of deaths on a schedule of 3,5,7 days and at a total dose of 36 mg/kg; format: ADME, organism-based; design: dose 36 mg/kg; details: 168 h; in short: as §1
Mus musculus [28] = assay: Ratio of the median tumor weight in the treatment group over the median tumor weight in the control group on a schedule of 1-6 days and at a total dose of 162 mg/kg; format: functional; in short: as §2
Mus musculus [29] = assay: In vivo antitumor activity against murine pancreatic adenocarcinoma and measured as % weight loss on a schedule of 1-6 days and at a total dose of 162 mg/kg; format: functional; in short: as §1
Mus musculus [30] = assay: In vivo antitumor activity against murine pancreatic adenocarcinoma and measured as % weight loss on a schedule of 1-6 days and at a total dose of 72 mg/kg; format: functional; in short: as §1
Mus musculus [31] = assay: Ratio of the median tumor weight in the treatment group over the median tumor weight in the control group on a schedule of 1-6 days and at a total dose of 72 mg/kg; format: functional; in short: as §2
Mus musculus [32] = assay: In vivo antitumor activity against murine pancreatic adenocarcinoma and measured as number of deaths on a schedule of 1-6 days and at a total dose of 162 mg/kg; format: ADME, organism-based; design: dose 162 mg/kg; in short: as §1
Mus musculus [33] = assay: In vivo antitumor activity against murine pancreatic adenocarcinoma and measured as number of deaths on a schedule of 1-6 days and at a total dose of 72 mg/kg; format: ADME, organism-based; design: dose 72 mg/kg; in short: as §1

## COc1ccc(C[C@H]2NC(=O)/C=C/C[C@@H]([C@H](C)[C@@H](O)[C@@H](Cl)c3ccc(CN4CCNCC4)cc3)OC(=O)[C@H](CC(C)C)OC(=O)C(C)(C)CNC2=O)cc1Cl.Cl.Cl
Mus musculus [1]
  Weight loss: -3%
CCRF-CEM
  IC50: 0.021 nM
Mus musculus [2]
  Weight loss: -26%
Mus musculus [3]
  T/C: 8%
Mus musculus [4]
  Death: 0
Mus musculus [5]
  T/C: 33%
Mus musculus [6]
  Weight loss: -16%
Mus musculus [7]
  T/C: 0%
Mus musculus [8]
  Death: 0
Mus musculus [9]
  Death: 2

## COc1ccc(C[C@H]2NC(=O)/C=C/C[C@@H]([C@H](C)[C@@H](O)[C@@H](Cl)c3ccccc3)OC(=O)[C@H](CC(C)C)OC(=O)C(C)(C)CNC2=O)cc1Cl
Mus musculus [10]
  Weight loss: -5%
Mus musculus [11]
  T/C: 0%
Mus musculus [12]
  Weight loss: -5%
Mus musculus [13]
  T/C: 0%
Mus musculus [14]
  Death: 0
Mus musculus [15]
  Weight loss: -6%
Mus musculus [16]
  T/C: 0%
Mus musculus [17]
  Death: 0
Mus musculus [18]
  Death: 0

## COc1ccc(C[C@H]2NC(=O)/C=C/C[C@@H]([C@H](C)[C@@H](O)[C@@H](Cl)c3ccc(COC(=O)CN)cc3)OC(=O)[C@H](CC(C)C)OC(=O)C(C)(C)CNC2=O)cc1Cl.Cl
CCRF-CEM
  IC50: 0.013 nM
Mus musculus [19]
  Weight loss: -2%
Mus musculus [20]
  Weight loss: -4%
Mus musculus [21]
  Death: 0
Mus musculus [22]
  T/C: 0%
Mus musculus [23]
  Death: 0
Mus musculus [24]
  T/C: 0%
Mus musculus [25]
  Weight loss: -20%
Mus musculus [26]
  T/C: 0%
Mus musculus [27]
  Death: 3

## COc1ccc(C[C@H]2NC(=O)/C=C/C[C@@H]([C@H](C)[C@@H](O)[C@@H](Cl)c3cccc(C)c3)OC(=O)[C@H](CC(C)C)OC(=O)C(C)(C)CNC2=O)cc1Cl
CCRF-CEM
  IC50: 0.3 nM
Mus musculus [28]
  T/C: 0%
Mus musculus [29]
  Weight loss: 7%
Mus musculus [30]
  Weight loss: 12%
Mus musculus [31]
  T/C: 46%
Mus musculus [32]
  Death: 0
Mus musculus [33]
  Death: 0
